Calls of active or inactive are those of the source. The rule behind the calls is not given here.
What was measured:
[1] = biological target: T1, Glycogen synthase kinase-3 beta (Homo sapiens, UniProt P49841); experiment: Inhibition of human recombinant N-terminal His6-tagged human GSK-3beta expressed in Baculovirus infected SF9 cells using prephosphorylated-GS2 polypeptide as substrate after 30 mins by kinase-Glo reagent based luminescence assay
Outline: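 GSK-3β was incubated with ATP and GS-2 substrate with or without compound. ATP remaining after the kinase reaction was quantified by Kinase-Glo luminescence. IC50 is the mean of triplicate experiments.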
Target sequence in this assay (P49841 whole entry): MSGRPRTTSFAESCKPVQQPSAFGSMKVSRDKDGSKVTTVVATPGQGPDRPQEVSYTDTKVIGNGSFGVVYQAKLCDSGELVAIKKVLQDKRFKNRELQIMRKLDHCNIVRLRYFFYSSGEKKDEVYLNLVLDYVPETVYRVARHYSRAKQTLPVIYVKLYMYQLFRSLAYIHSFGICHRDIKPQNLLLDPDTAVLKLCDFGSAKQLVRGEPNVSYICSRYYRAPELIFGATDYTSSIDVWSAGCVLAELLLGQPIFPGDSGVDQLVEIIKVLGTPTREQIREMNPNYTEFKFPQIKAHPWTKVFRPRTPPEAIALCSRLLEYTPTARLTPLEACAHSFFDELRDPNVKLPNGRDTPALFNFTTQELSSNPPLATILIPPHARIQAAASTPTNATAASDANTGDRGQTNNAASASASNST

Mus musculus [2] = experiment: Anti-inflammatory activity in C57BL/6 mouse lung injury model assessed as inhibition of IL-6 mRNA expression level at 80 uM, ip administered 12 hrs prior to LPS challenge and measured after 24 hrs by qRT-PCR analysis; type: functional
[3] = biological target: Platelet-derived growth factor receptor beta (Homo sapiens) (UniProt P09619); experiment: Inhibition of human PDGFRbeta at 100 uM
Outline: (§1)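 Kinase selectivity panel run at 100 μM inhibitor. Activity is reported as % inhibition, the mean of two independent experiments.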

[4] = biological target: Protein kinase C alpha type (Homo sapiens) (UniProt P17252); experiment: Inhibition of human PKCalpha at 100 uM; outline: as §1
[5] = biological target: Cyclin-dependent kinase 1 (Homo sapiens) (UniProt P06493); experiment: Inhibition of human CDK1 at 100 uM; outline: as §1
[6] = biological target: Mast/stem cell growth factor receptor Kit (Homo sapiens) (UniProt P10721); experiment: Inhibition of human c-KIT at 100 uM; outline: as §1
[7] = biological target: Casein kinase 2 (Homo sapiens) (UniProt P67870+P68400+P19784+Q8NEV1); experiment: Inhibition of human CK2 at 100 uM; type: protein assay; outline: as §1
[8] = biological target: Fibroblast growth factor receptor 1 (Homo sapiens) (UniProt P11362); experiment: Inhibition of human FGFR1 at 100 uM; outline: as §1
Mus musculus [9] = experiment: In vivo inhibition of GSK-3beta in C57BL/6 mouse lung injury model assessed as upregulation of LPS-induced phosphorylation at Ser9 residue in lung at 80 uM, ip administered 12 hrs prior to LPS challenge and measured after 24 hrs by Western blot analysis relative to control; type: functional
Outline: (§2)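 Mice were pretreated ip with compound (80 μM) or PBS, and LPS (10 mg/kg ip) was given 12 h later. Lungs were collected 24 h post-LPS, and p-GSK-3β and SIRT1 were detected by Western blot. Values are means ± SE of 4 independent experiments.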

[10] = biological target: Proto-oncogene tyrosine-protein kinase Src (Homo sapiens) (UniProt P12931); settings: at 100 µM
Mus musculus [11] = experiment: Anti-inflammatory activity in C57BL/6 mouse lung injury model assessed as inhibition of IL-1beta mRNA expression level at 80 uM, ip administered 12 hrs prior to LPS challenge and measured after 24 hrs by qRT-PCR analysis; type: functional
[12] = biological target: Receptor tyrosine-protein kinase erbB-4 (Homo sapiens) (UniProt Q15303); experiment: Inhibition of human ErbB4 at 100 uM; outline: as §1
Homo sapiens = organism: Homo sapiens; experiment: Inhibition of human PKA at 100 uM; outline: as §1
Mus musculus [13] = experiment: Anti-inflammatory activity in C57BL/6 mouse lung injury model assessed reduction in lung tissue damage at 80 uM, ip administered 12 hrs prior to LPS challenge and measured after 24 hrs by Hematoxylin and eosin staining-based light microscopic analysis; type: functional; set-up: scale not given: the % may be the effect or the level left
Outline: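 C57BL/6 mice received compound (80 μM) or PBS ip, followed 12 h later by LPS (10 mg/kg ip). At 24 h after LPS, lungs were fixed, embedded, sectioned and H&E stained. Hemorrhage, edema, interstitial inflammatory cell infiltration, hyaline membrane and atelectasis were each graded 0–4 to give an injury score. Mean ± SEM, n = 5 mice.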

[14] = biological target: Vascular endothelial growth factor receptor 1 (Homo sapiens) (UniProt P17948); experiment: Inhibition of human Flt1 at 100 uM; outline: as §1
[15] = biological target: T1, Glycogen synthase kinase-3 beta; experiment: Non-ATP competitive inhibition of recombinant N-terminal His6-tagged human GSK-3beta expressed in Baculovirus infected SF9 cells at 15 to 25 uM using prephosphorylated-GS2 polypeptide as substrate after 30 mins by kinase-Glo reagent based luminescence assay
Outline: (§3)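 Kinetic analysis used the same Kinase-Glo GSK-3β assay. Inhibitor was tested at fixed concentrations while one substrate (ATP or GS-2) was held constant and the other varied, and the data were plotted as double-reciprocal plots.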
Target sequence in this assay (P49841 whole entry, looked up): as the sequence (P49841 whole entry) above

[16] = biological target: Platelet-derived growth factor receptor alpha (Homo sapiens) (UniProt P16234); experiment: Inhibition of human PDGFRalpha at 100 uM; outline: as §1
Mus musculus [17] = experiment: In vivo inhibition of GSK-3beta in C57BL/6 mouse lung injury model assessed as upregulation of SIRT1 expression in lung at 80 uM, ip administered 12 hrs prior to LPS challenge and measured after 24 hrs by Western blot analysis relative to control; type: functional; outline: as §2
[18] = biological target: Proto-oncogene tyrosine-protein kinase receptor Ret (Homo sapiens) (UniProt P07949); experiment: Inhibition of human RET at 100 uM
[19] = biological target: Tyrosine-protein kinase ABL1 (Homo sapiens) (UniProt P00519); settings: at 100 µM
[20] = biological target: Vascular endothelial growth factor receptor 2 (Homo sapiens) (UniProt P35968); experiment: Inhibition of human KDR at 100 uM; outline: as §1
[21] = biological target: T1, Glycogen synthase kinase-3 beta; experiment: Non-ATP competitive inhibition of recombinant N-terminal His6-tagged human GSK-3beta expressed in Baculovirus infected SF9 cells at 20 to 30 uM using prephosphorylated-GS2 polypeptide as substrate after 30 mins by kinase-Glo reagent based luminescence assay; outline: as §3
Target sequence in this assay (P49841 whole entry, looked up): as the sequence (P49841 whole entry) above

Proto-oncogene tyrosine-protein kinase Src (Homo sapiens), sequence (P12931 2-536 limits assumed): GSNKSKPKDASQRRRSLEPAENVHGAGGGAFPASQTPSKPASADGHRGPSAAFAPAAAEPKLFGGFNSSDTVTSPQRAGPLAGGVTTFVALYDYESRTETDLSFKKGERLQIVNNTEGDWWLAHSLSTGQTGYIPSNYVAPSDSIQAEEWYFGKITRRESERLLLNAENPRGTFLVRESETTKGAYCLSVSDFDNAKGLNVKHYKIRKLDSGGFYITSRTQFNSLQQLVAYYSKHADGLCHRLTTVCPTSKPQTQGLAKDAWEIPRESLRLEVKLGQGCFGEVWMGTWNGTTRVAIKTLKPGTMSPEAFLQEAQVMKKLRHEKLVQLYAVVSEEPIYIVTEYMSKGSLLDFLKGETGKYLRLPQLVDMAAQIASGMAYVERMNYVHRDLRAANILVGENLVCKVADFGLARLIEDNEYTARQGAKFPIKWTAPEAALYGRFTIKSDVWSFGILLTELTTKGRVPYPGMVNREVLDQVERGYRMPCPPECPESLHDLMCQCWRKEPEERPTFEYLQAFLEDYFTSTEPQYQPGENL
Vascular endothelial growth factor receptor 1 (Homo sapiens), sequence (P17948 whole entry): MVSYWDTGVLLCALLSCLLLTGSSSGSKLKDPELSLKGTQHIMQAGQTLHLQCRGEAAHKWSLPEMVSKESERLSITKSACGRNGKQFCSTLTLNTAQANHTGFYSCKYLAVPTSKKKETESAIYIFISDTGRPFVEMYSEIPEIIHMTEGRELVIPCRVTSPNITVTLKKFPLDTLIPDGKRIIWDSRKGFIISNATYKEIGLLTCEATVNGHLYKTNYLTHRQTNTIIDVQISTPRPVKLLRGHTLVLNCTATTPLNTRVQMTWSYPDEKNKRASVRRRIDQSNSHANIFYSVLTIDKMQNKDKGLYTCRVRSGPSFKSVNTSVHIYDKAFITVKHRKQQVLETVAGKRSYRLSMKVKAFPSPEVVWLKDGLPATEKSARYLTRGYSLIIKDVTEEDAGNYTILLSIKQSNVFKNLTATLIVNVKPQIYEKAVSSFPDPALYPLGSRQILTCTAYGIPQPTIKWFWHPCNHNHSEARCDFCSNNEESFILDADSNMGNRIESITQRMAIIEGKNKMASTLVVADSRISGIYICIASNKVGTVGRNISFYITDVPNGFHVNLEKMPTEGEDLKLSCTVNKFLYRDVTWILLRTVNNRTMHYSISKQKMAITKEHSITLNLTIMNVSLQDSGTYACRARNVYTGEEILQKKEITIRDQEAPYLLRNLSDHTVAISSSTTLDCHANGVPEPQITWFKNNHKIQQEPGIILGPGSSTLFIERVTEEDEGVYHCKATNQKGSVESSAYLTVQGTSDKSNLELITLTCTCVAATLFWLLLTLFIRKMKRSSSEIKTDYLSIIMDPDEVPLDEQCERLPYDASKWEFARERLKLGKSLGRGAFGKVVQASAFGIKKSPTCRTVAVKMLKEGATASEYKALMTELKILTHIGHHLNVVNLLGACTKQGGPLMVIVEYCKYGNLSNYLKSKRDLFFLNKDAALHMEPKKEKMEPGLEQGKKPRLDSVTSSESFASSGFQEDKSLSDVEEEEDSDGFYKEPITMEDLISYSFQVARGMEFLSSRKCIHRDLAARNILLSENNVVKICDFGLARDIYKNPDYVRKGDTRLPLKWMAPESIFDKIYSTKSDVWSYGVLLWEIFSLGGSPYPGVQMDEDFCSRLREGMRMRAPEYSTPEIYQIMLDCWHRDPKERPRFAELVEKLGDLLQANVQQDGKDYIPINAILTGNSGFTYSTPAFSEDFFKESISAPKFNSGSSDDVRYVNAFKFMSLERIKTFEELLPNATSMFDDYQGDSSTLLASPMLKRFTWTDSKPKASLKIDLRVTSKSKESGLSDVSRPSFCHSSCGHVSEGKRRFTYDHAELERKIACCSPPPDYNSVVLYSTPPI
Cyclin-dependent kinase 1 (Homo sapiens), sequence (P06493 whole entry, looked up): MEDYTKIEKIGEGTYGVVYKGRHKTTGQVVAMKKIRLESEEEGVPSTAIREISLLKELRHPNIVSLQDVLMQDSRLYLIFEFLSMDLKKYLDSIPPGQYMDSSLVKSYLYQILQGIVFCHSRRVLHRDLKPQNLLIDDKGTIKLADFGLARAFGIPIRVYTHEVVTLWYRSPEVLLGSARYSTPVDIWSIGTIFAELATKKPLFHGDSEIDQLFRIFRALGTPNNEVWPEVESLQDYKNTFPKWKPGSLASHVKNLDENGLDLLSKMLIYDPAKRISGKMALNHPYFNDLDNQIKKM
Fibroblast growth factor receptor 1 (Homo sapiens), sequence (P11362 22-822 limits assumed): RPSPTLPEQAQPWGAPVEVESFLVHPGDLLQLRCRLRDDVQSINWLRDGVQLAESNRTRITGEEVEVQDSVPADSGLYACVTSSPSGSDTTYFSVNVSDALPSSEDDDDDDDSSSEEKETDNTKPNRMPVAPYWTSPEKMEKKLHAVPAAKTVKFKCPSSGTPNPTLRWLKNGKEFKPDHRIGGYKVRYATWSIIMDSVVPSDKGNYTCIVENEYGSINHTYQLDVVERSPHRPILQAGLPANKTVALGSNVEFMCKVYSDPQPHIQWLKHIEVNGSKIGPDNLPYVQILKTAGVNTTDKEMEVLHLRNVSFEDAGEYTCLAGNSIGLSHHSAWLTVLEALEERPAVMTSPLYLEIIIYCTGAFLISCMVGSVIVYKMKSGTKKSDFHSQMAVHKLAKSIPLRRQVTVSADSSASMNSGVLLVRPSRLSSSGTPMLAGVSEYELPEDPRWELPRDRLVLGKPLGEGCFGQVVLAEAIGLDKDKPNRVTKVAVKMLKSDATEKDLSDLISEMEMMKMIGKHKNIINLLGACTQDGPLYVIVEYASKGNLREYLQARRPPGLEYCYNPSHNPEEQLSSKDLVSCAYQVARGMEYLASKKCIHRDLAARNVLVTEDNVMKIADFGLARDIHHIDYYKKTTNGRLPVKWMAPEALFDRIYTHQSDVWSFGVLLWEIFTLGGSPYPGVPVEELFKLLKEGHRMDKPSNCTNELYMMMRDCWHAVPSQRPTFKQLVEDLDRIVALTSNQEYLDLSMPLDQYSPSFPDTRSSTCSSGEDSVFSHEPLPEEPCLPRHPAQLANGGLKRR
Mast/stem cell growth factor receptor Kit (Homo sapiens), sequence (P10721 whole entry): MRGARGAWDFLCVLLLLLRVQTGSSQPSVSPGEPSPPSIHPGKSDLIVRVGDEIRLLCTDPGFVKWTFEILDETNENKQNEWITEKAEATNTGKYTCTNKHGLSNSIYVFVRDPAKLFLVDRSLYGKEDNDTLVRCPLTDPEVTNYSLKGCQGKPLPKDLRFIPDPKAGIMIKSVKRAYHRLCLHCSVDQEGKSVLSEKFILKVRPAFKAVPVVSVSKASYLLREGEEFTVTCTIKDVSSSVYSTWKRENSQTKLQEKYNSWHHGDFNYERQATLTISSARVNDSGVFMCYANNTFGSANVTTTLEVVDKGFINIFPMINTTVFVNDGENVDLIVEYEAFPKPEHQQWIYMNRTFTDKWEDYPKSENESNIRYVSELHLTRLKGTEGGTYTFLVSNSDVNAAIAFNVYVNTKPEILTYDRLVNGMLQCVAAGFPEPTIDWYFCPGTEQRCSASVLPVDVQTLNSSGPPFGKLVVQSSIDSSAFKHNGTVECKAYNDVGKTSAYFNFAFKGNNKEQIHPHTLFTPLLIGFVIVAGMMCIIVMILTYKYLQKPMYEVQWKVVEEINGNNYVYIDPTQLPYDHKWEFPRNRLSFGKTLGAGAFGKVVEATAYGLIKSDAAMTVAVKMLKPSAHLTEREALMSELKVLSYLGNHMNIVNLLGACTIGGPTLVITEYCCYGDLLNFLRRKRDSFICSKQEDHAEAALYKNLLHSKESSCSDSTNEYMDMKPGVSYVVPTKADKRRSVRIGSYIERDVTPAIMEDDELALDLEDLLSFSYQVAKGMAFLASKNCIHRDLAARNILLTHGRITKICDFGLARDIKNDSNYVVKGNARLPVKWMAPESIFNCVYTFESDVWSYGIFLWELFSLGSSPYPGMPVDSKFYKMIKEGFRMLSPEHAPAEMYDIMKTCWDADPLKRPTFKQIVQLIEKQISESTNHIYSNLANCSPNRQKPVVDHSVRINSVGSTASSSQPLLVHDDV

## Cc1ccc(CNC(=O)c2ccc(C3CC(=O)N(Cc4ccccc4[N+](=O)[O-])c4ccccc4S3)cc2)cc1 (stereo unspecified)
[1]
  IC50: 18 µM

## CS(=O)(=O)c1cccc(N2C(=O)CC(c3ccc(C(=O)NCc4cccc(Cl)c4)cc3)Sc3ccccc32)c1 (stereo unspecified)
[1]
  IC50: 18 µM

## O=C(NC1CCCCC1)c1ccc(C2CC(=O)N(Cc3ccccc3[N+](=O)[O-])c3ccccc3S2)cc1 (stereo unspecified)
[1]
  IC50: 32 µM

## O=C(NCc1ccccn1)c1ccc(C2CC(=O)N(Cc3ccccc3[N+](=O)[O-])c3ccccc3S2)cc1 (stereo unspecified)
[1]
  IC50: 75 µM

## COC(=O)c1ccc(C2CC(=O)N(Cc3ccccc3[N+](=O)[O-])c3ccccc3S2)cc1 (stereo unspecified)
[1]
  IC50: 35 µM

## CS(=O)(=O)Nc1ccccc1CN1C(=O)CC(c2ccc(C(=O)NCc3cccc(Cl)c3)cc2)Sc2ccccc21 (stereo unspecified)
[1]
  IC50: 17 µM

## N#Cc1ccc(C2CC(=O)N(Cc3ccccc3[N+](=O)[O-])c3ccccc3S2)cc1 (stereo unspecified)
[1]
  IC50: 45 µM

## O=C(NCc1cccc(Cl)c1)c1ccc(C2CC(=O)N(Cc3ccccc3[N+](=O)[O-])c3ccccc3S2)cc1 (stereo unspecified)
[1]
  IC50: 35 µM

## CN1CCN(C(=O)c2ccc(C3CC(=O)N(Cc4ccccc4[N+](=O)[O-])c4ccccc4S3)cc2)CC1 (stereo unspecified)
[1]
  IC50: > 100 µM

## O=C(NC1CC1)c1ccc(C2CC(=O)N(Cc3ccccc3[N+](=O)[O-])c3ccccc3S2)cc1 (stereo unspecified)
[1]
  IC50: > 100 µM

## O=C(Nc1ccccn1)c1ccc(C2CC(=O)N(Cc3ccccc3[N+](=O)[O-])c3ccccc3S2)cc1 (stereo unspecified)
[1]
  IC50: 35 µM

## NC(=O)c1ccccc1CN1C(=O)CC(c2ccc(C(=O)NCc3ccccc3)cc2)Sc2ccccc21 (stereo unspecified)
[1]
  IC50: 100 µM

## CC(C)(C)NC(=O)c1ccc(C2CC(=O)N(Cc3ccccc3[N+](=O)[O-])c3ccccc3S2)cc1 (stereo unspecified)
[1]
  IC50: 48 µM

## COC(=O)c1cccc(C2CC(=O)N(Cc3ccccc3[N+](=O)[O-])c3ccccc3S2)c1 (stereo unspecified)
[1]
  IC50: 66 µM

## O=C(NCc1ccc(Br)cc1)c1ccc(C2CC(=O)N(Cc3ccccc3[N+](=O)[O-])c3ccccc3S2)cc1 (stereo unspecified)
[1]
  IC50: 25 µM

## CCCCNC(=O)c1ccc(C2CC(=O)N(Cc3ccccc3[N+](=O)[O-])c3ccccc3S2)cc1 (stereo unspecified)
[1]
  IC50: 22 µM

## O=C(NCc1cccc(F)c1)c1ccc(C2CC(=O)N(Cc3ccccc3[N+](=O)[O-])c3ccccc3S2)cc1 (stereo unspecified)
[1]
  IC50: 19 µM

## O=C(NCc1ccccc1F)c1ccc(C2CC(=O)N(Cc3ccccc3[N+](=O)[O-])c3ccccc3S2)cc1 (stereo unspecified)
[1]
  IC50: 20 µM

## O=C(NCc1ccccc1)c1ccc(C2CC(=O)N(Cc3ccccc3[N+](=O)[O-])c3ccccc3S2)cc1 (stereo unspecified)
Mus musculus [2]
  inhibition (INH): 38.16%
[1]
  IC50: 28 µM
[3]
  inhibition: 5.5%
[4]
  inhibition: 12%
[5]
  inhibition: 16%
[6]
  inhibition: 28%
[7]
  inhibition: 20%
[8]
  inhibition: 13.5%
Mus musculus [9]
  fold change (FC): 1.42
[10]
  inhibition: 7.2%
Mus musculus [11]
  inhibition (INH): 43.18%
[12]
  inhibition: 12.2%
Homo sapiens
  inhibition: 0%
Mus musculus [13]
  Activity: 65%
[14]
  inhibition: 6.8%
[15]
  inhibition: Active
[16]
  inhibition: 7.2%
Mus musculus [17]
  fold change (FC): 1.93
[18]
  inhibition: 68%
[19]
  inhibition: 0%

## O=C(c1ccc(C2CC(=O)N(Cc3ccccc3[N+](=O)[O-])c3ccccc3S2)cc1)N1CCCCC1 (stereo unspecified)
[1]
  IC50: 49 µM

## CCN(CC)CCNC(=O)c1c(C)[nH]c(/C=C2\C(=O)Nc3ccc(F)cc32)c1C
[6]
  inhibition: 49.4%

## CCN(CC)C(=O)c1ccc(C2CC(=O)N(Cc3ccccc3[N+](=O)[O-])c3ccccc3S2)cc1 (stereo unspecified)
[1]
  IC50: 90 µM

## Cc1ccc(C2CC(=O)N(Cc3ccccc3[N+](=O)[O-])c3ccccc3S2)cc1 (stereo unspecified)
[1]
  IC50: 20 µM

## COc1ccc(CNC(=O)c2ccc(C3CC(=O)N(Cc4ccccc4[N+](=O)[O-])c4ccccc4S3)cc2)cc1 (stereo unspecified)
[1]
  IC50: 27 µM

## O=C(NCCc1ccccc1)c1ccc(C2CC(=O)N(Cc3ccccc3[N+](=O)[O-])c3ccccc3S2)cc1 (stereo unspecified)
[1]
  IC50: 21 µM

## O=C1CC(c2ccc(C(=O)NCc3cccc(Cl)c3)cc2)Sc2ccccc2N1 (stereo unspecified)
Mus musculus [2]
  inhibition (INH): 24.35%
[1]
  IC50: 25 µM
[3]
  inhibition: 41.2%
[4]
  inhibition: 2%
[5]
  inhibition: 22%
[7]
  inhibition: -6%
[8]
  inhibition: 5.4%
[20]
  inhibition: 8.7%
[10]
  inhibition: 0%
Mus musculus [11]
  inhibition (INH): 28.84%
Homo sapiens
  inhibition: -7%
Mus musculus [13]
  Activity: 49%
[14]
  inhibition: 8.9%
Mus musculus [17]
  fold change (FC): 1.34
[21]
  inhibition: Active
[18]
  inhibition: 18.5%
[19]
  inhibition: 46.6%

## O=C(NCc1ccc(F)cc1)c1ccc(C2CC(=O)N(Cc3ccccc3[N+](=O)[O-])c3ccccc3S2)cc1 (stereo unspecified)
[1]
  IC50: 18 µM

## O=C(NCc1ccco1)c1ccc(C2CC(=O)N(Cc3ccccc3[N+](=O)[O-])c3ccccc3S2)cc1 (stereo unspecified)
[1]
  IC50: 27 µM

## O=C(NCc1ccc(Cl)cc1)c1ccc(C2CC(=O)N(Cc3ccccc3[N+](=O)[O-])c3ccccc3S2)cc1 (stereo unspecified)
[1]
  IC50: 33 µM

## COC(=O)c1ccccc1C1CC(=O)N(Cc2ccccc2[N+](=O)[O-])c2ccccc2S1 (stereo unspecified)
[1]
  IC50: 80 µM

## O=C1CC(c2ccc(-c3ccccc3)cc2)Sc2ccccc2N1Cc1ccccc1[N+](=O)[O-] (stereo unspecified)
[1]
  IC50: 51 µM
